In ChEMBL document CHEMBL3612066, “Design, Synthesis, and Biological Evaluation of Pyrazolo[1,5-a]pyridine-3-carboxamides as Novel Antitubercular Agents” (ACS Med Chem Lett, 2015):
Converted amounts (≈) assume the structure as drawn.

Tests used:
Assay type in all cases: functional
[1] = tested on: Mycobacterium tuberculosis; test: Antitubercular activity against multidrug-resistant Mycobacterium tuberculosis UAlP7 after 7 days by autoluminescent assay; settings: UAlP7, 168 h
Method in brief: (§1)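 Autoluminescent assay against MDR clinical isolates (3495, P71, 9804, 4768, P163). Bacterial growth was read as bioluminescence intensity with no added substrate. MIC values are means of two independent experiments.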

[2] = tested on: Mycobacterium tuberculosis; test: Antitubercular activity against multidrug-resistant Mycobacterium tuberculosis UAlP163 after 7 days by autoluminescent assay; settings: UAlP163, 168 h; method in brief: as §1
[3] = tested on: Mycobacterium tuberculosis; test: Antitubercular activity against multidrug-resistant Mycobacterium tuberculosis UAl9804 after 7 days by autoluminescent assay; settings: UAl9804, 168 h; method in brief: as §1
[4] = tested on: Mycobacterium tuberculosis; test: Antitubercular activity against multidrug-resistant Mycobacterium tuberculosis UAl4768 after 7 days by autoluminescent assay; settings: UAl4768, 168 h; method in brief: as §1
[5] = tested on: Mycobacterium tuberculosis; test: Antitubercular activity against multidrug-resistant Mycobacterium tuberculosis UAl3495 after 7 days by autoluminescent assay; settings: UAl3495, 168 h; method in brief: as §1

| SMILES | MIC [1] [µM] | MIC [2] [µM] | MIC [3] [µM] | MIC [4] [µM] | MIC [5] [µM] |
| --- | --- | --- | --- | --- | --- |
| CCc1nn2ccc(Cl)cc2c1C(=O)NCc1ccc(N2CCC(c3ccc(OC(F)(F)F)cc3)CC2)cc1 | 0.0718 (≈ 0.04 µg/mL) | < 0.0359 | < 0.0359 | 0.0359 (≈ 0.02 µg/mL) | – |
| COc1ccn2nc(C)c(C(=O)NCc3ccc(N4CCC(c5ccc(OC(F)(F)F)cc5)CC4)cc3)c2c1 | 0.0111 (≈ 0.00598 µg/mL) | 0.0111 (≈ 0.00598 µg/mL) | < 0.0111 | 0.0111 (≈ 0.00598 µg/mL) | 0.0223 (≈ 0.012 µg/mL) |
| Cc1nn2ccc(Cl)cc2c1C(=O)NCc1ccc(N2CCC(c3ccc(OC(F)(F)F)cc3)CC2)cc1 | < 0.184 | < 0.184 | < 0.184 | < 0.184 | – |
| Cc1ccn2nc(C)c(C(=O)NCc3ccc(N4CCC(c5ccc(OC(F)(F)F)cc5)CC4)cc3)c2c1 | < 0.383 | < 0.383 | < 0.383 | < 0.383 | 1.91 (≈ 1 µg/mL) |
